In ChEMBL document CHEMBL3751698, “5,7-Disubstituted-[1,2,4]triazolo[1,5-a][1,3,5]triazines as pharmacological tools to explore the antagonist selectivity profiles toward adenosine receptors” (Eur J Med Chem, 2016):

Key:
Adenosine receptor A2a = Adenosine receptor A2a (Homo sapiens, UniProt P29274); test: Displacement of [3H]NECA from human A2A adenosine receptor expressed in CHO cell membranes
Method in brief: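 Crude membranes from stably transfected CHO cells, prepared by a two-step spin (1,000 x g, then 100,000 x g). Competition with 10 nM [3H]NECA, with nonspecific binding measured in presence of 100 µM R-PIA. Ki derived from competition experiments.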

Homo sapiens [1] = organism: Homo sapiens; test: Selectivity index, ratio of Ki for human A3 adenosine receptor to Ki for human A2A adenosine receptor
Adenosine receptor A3 = molecular target: T1, Adenosine receptor A3 (Homo sapiens, UniProt P0DMS8); test: Displacement of [3H]HEMADO from human A3 adenosine receptor expressed in CHO cell membranes
T1 sequence (P0DMS8 whole entry): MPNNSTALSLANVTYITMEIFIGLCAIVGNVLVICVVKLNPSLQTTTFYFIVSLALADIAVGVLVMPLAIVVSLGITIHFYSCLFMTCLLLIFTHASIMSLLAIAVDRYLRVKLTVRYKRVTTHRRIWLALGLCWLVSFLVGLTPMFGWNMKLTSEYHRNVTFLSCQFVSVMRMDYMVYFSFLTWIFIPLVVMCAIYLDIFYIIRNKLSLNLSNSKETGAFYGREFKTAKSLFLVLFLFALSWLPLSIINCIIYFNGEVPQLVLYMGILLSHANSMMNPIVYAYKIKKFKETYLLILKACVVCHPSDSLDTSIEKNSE
Method in brief: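 Two-step centrifugation (1,000 x g, then 100,000 x g) of stably transfected CHO cells gave the membranes. Displacement of 1 nM [3H]HEMADO; nonspecific binding taken with 100 µM R-PIA. Ki computed from competition data.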

Homo sapiens [2] = organism: Homo sapiens; test: Selectivity index, ratio of Ki for human A1 adenosine receptor to Ki for human A2A adenosine receptor
Adenosine receptor A2b = molecular target: T2, Adenosine receptor A2b (Homo sapiens, UniProt P29275); test: Antagonist activity at human A2B adenosine receptor expressed in CHO cell membranes assessed as inhibition of NECA stimulated adenylyl cyclase activity; type: functional, cell-based
T2 sequence (P29275 whole entry): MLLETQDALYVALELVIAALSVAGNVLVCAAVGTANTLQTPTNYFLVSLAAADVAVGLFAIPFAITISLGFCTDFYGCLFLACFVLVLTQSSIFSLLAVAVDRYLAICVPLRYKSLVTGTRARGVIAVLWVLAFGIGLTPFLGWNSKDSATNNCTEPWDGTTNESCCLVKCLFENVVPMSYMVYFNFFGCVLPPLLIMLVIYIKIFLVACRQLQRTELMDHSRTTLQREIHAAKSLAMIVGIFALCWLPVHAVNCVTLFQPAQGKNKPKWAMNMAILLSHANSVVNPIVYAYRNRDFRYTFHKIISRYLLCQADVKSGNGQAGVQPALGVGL
Method in brief: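 CHO cells stably expressing hA2B; crude membranes from a single high-speed spin, resuspended in 50 mM Tris/HCl pH 7.4 and used fresh. Incubated 20 min with about 150,000 cpm [α-32P]ATP in a mixture without EDTA and NaCl. IC50 for inhibition of NECA-stimulated cyclase obtained by Hill equation fit.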

Adenosine receptor A1 = molecular target: T3, Adenosine receptor A1 (Homo sapiens, UniProt P30542); test: Displacement of [3H]CCPA from human A1 adenosine receptor expressed in CHO cell membranes
T3 sequence (P30542 whole entry): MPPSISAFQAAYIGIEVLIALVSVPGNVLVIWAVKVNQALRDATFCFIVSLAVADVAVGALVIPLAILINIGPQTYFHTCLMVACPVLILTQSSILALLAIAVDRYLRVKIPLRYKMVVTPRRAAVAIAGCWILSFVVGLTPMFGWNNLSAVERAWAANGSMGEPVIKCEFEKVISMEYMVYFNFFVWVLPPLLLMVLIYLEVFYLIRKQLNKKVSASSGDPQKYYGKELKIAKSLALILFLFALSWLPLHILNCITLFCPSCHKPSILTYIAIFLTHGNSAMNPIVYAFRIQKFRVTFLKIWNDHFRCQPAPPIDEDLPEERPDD
Method in brief: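 Membranes from stably transfected CHO cells (1,000 x g spin to clear nuclei and debris, then 100,000 x g pellet), resuspended in binding buffer and frozen. Competition against 1 nM [3H]CCPA; nonspecific binding defined with 1 mM theophylline. Ki calculated from competition curves.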

Sequence of Adenosine receptor A2a (P29274 whole entry): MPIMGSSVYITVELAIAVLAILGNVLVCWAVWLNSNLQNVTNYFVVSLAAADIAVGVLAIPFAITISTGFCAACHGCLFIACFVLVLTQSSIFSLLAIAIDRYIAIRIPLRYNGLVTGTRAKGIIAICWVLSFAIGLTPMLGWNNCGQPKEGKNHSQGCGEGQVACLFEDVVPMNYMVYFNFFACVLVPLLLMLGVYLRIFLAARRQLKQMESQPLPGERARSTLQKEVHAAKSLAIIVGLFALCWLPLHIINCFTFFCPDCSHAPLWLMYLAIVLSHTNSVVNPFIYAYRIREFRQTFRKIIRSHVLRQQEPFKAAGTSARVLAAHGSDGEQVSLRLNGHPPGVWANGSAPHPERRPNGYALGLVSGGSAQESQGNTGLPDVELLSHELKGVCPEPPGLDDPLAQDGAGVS

Row | Structure (SMILES) | Ki (Adenosine receptor A2a) [µM] | Ratio Ki (Homo sapiens [1]) | Ki (Adenosine receptor A3) [µM] | Ratio Ki (Homo sapiens [2]) | IC50 (Adenosine receptor A2b) [µM] | Ki (Adenosine receptor A1; read-out: Ki) [µM] | Ki (Adenosine receptor A1; cho)
1 | CNc1nc(NC(=O)Cc2ccccc2)n2nc(-c3ccco3)nc2n1 | 0.3 | 5.57 | 1.67 | 29.9 | > 30 | 8.96 | –
2 | c1ccc(CNc2nc(NCc3ccccc3)n3nc(-c4ccco4)nc3n2)cc1 | 0.0204 | 1.81 | 0.037 | 38.4 | 11.8 | 0.784 | –
3 | CC(C)Nc1nc(NC(=O)Nc2ccccc2)n2nc(-c3ccco3)nc2n1 | 0.0869 | 1.96 | 0.17 | 13.6 | > 30 | 1.18 | –
4 | CNc1nc(NC2CCCCC2)n2nc(-c3ccco3)nc2n1 | 0.143 | 6.33 | 0.905 | 2.52 | > 30 | 0.361 | –
5 | c1ccc(CNc2nc(NC3CCCCC3)nc3nc(-c4ccco4)nn23)cc1 | – | – | – | – | – | – | ND(Insoluble)
6 | O=C(Nc1ccccc1)Nc1nc(NC2CCCCC2)nc2nc(-c3ccco3)nn12 | 0.00787 | 44.3 | 0.349 | 120 | > 30 | 0.946 | –
7 | CNc1nc(NC(=O)c2ccccc2)n2nc(-c3ccco3)nc2n1 | 0.194 | 47.6 | 9.24 | 54.1 | > 30 | 10.5 | –
8 | CNc1nc(NC(=O)Nc2ccccc2)n2nc(-c3ccco3)nc2n1 | 0.0996 | 5.74 | 0.572 | 38.6 | > 30 | 3.85 | –
9 | Fc1ccc(CNc2nc(NCc3ccccc3)nc3nc(-c4ccco4)nn23)cc1 | 0.0218 | 3.45 | 0.0753 | 68.3 | > 30 | 1.49 | –
10 | Fc1ccc(CNc2nc(Oc3ccccc3)nc3nc(-c4ccco4)nn23)cc1 | 0.905 | > 110 | > 100 | > 110 | > 30 | > 100 | –
11 | O=C(Nc1nc(NCc2ccccc2)nc2nc(-c3ccco3)nn12)c1ccccc1 | 0.0952 | 2.63 | 0.25 | 15.2 | > 30 | 1.45 | –
12 | Fc1ccc(CNc2nc(NC3CCCCC3)nc3nc(-c4ccco4)nn23)cc1 | 0.112 | 11.6 | 1.3 | > 893 | > 30 | > 100 | –
13 | CC(C)Nc1nc(NC(=O)c2ccccc2)n2nc(-c3ccco3)nc2n1 | 2.15 | 6.23 | 13.4 | 11.3 | > 30 | 24.4 | –
14 | CNc1nc(NCc2ccccc2)n2nc(-c3ccco3)nc2n1 | 0.173 | 1.59 | 0.275 | 16 | > 30 | 2.77 | –
15 | O=C(Cc1ccccc1)Nc1nc(NC2CCCCC2)nc2nc(-c3ccco3)nn12 | 0.0236 | 12.1 | 0.286 | 42.8 | > 30 | 1.01 | –
16 | CC(C)Nc1nc(NC2CCCCC2)n2nc(-c3ccco3)nc2n1 | 0.397 | 0.26 | 0.105 | 2.02 | > 30 | 0.801 | –
17 | Nc1nc(NC2CCCCC2)nc2nc(-c3ccco3)nn12 | 0.00356 | 104 | 0.37 | 38.8 | 13.4 | 0.138 | –
18 | CNc1nc(NCc2ccc(F)cc2)n2nc(-c3ccco3)nc2n1 | 0.235 | 2.37 | 0.557 | 13.1 | > 30 | 3.08 | –
19 | Nc1nc(NCc2ccccc2)nc2nc(-c3ccco3)nn12 | 0.00111 | 27.7 | 0.0308 | 85.2 | 2.21 | 0.0946 | –
20 | c1ccc(CNc2nc(NC3CCCCC3)n3nc(-c4ccco4)nc3n2)cc1 | 0.0152 | 29.9 | 0.455 | 4.2 | > 30 | 0.0639 | –
21 | c1ccc(Oc2nc(NC3CCCCC3)n3nc(-c4ccco4)nc3n2)cc1 | 0.113 | 2.6 | 0.294 | 6.7 | > 30 | 0.757 | –
22 | CC(C)Nc1nc(NC(=O)Cc2ccccc2)n2nc(-c3ccco3)nc2n1 | 0.393 | 0.65 | 0.257 | 18.2 | > 30 | 7.15 | –
23 | O=C(Nc1ccccc1)Nc1nc(NCc2ccccc2)nc2nc(-c3ccco3)nn12 | 0.00144 | 20.6 | 0.0297 | 216 | 4.36 | 0.311 | –
24 | O=C(Nc1nc(NC2CCCCC2)nc2nc(-c3ccco3)nn12)c1ccccc1 | 1.02 | 8.33 | 8.5 | 7.41 | > 30 | 7.56 | –
25 | CNc1nc(N)n2nc(-c3ccco3)nc2n1 | 0.0493 | 31.6 | 1.56 | 52.1 | > 30 | 2.57 | –
26 | O=C(Cc1ccccc1)Nc1nc(NCc2ccccc2)nc2nc(-c3ccco3)nn12 | 0.00539 | 8.44 | 0.0455 | 125 | 7.62 | 0.676 | –
